Calls of active or inactive are those of the source. The calls are words filed in the database; no cut-off is given here.

Sequence of Serine/threonine-protein kinase PLK1 (P53350 whole entry): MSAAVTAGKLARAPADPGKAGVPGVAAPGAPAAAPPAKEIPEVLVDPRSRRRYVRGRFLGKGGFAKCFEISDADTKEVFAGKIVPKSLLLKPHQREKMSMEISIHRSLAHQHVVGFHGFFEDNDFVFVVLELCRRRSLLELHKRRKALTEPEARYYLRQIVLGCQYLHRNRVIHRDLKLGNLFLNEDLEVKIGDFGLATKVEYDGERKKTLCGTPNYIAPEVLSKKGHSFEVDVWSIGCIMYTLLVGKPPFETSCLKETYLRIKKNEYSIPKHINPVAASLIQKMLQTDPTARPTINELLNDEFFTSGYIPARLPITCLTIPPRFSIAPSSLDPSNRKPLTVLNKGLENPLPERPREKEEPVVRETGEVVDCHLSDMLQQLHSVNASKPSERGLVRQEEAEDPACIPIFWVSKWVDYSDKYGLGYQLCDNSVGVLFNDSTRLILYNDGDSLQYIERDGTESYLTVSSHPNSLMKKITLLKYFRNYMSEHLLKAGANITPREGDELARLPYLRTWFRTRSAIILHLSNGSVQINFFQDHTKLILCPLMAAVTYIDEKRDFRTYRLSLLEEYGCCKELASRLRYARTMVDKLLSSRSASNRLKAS
Sequence of Serine/threonine-protein kinase PLK3 (Q9H4B4 whole entry): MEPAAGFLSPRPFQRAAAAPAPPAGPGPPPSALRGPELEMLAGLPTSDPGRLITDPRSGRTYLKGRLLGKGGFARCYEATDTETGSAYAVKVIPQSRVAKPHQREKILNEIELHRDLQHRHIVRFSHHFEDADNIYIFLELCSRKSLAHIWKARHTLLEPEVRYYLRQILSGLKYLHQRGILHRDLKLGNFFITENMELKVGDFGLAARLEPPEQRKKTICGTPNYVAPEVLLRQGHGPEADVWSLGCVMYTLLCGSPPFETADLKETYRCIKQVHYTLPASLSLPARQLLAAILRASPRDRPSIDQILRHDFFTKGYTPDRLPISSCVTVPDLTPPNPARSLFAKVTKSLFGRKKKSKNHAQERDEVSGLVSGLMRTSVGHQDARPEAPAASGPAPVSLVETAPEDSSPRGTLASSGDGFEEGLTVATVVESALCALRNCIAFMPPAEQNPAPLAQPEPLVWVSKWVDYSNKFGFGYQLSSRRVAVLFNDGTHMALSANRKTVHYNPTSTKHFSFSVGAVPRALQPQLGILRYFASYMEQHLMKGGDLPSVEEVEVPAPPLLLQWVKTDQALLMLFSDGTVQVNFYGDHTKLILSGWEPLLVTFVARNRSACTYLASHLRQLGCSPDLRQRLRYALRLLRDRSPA

One assay concerns HeLa. Put plainly: Antiproliferative activity against human HeLa cells assessed as growth inhibition after 24 to 72 hrs. Format: functional, cell-based. The note with it: Homo sapiens, HeLa; read-out: EC50. In short, it runs like this: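 HeLa cells were exposed to compound for 24–72 h, with medium-only cells as control. Surviving cells are expressed as a percentage of control cell number at 72 h. n = 3.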
`COc1cc(CNCC2CCCO2)ccc1OCc1ccc(Cl)nc1` (centres undefined): the EC50 (in general, the midpoint of the concentration-response curve) stood at 66 µM. On to `COc1ccc(CCNCc2ccc(OCC(=O)NC(C)(C)C)c(OC)c2)cc1OC`, for which the EC50 was > 100 µM. For `COc1ccc(CCNCc2ccc(OCc3cccs3)c(OC)c2)cc1OC`, the EC50 is 18 µM. Same read-out and setting: the result for `COc1cc(OCc2cnc(Cl)c(Cl)c2)ccc1CNCc1ccncc1` reads 0.4 µM; that for `COc1cc(CNCc2ccncc2)ccc1OCc1cnc(Cl)c(Cl)c1`, 0.22 µM; that for `COc1cc(CNCc2ccncc2)ccc1OCc1ccc(C(F)(F)F)cc1`, 2.4 µM. On the same count and under the same terms, then `COc1cc(CNCCSc2nnnn2C)ccc1OCc1ccc(Cl)nc1`, with 86 µM; and `COc1ccc(CCNCc2ccc(OCc3ccc(Cl)nc3)c(OC)c2)cc1OC`, with 18 µM; and `COc1cc(CNCc2ccncc2)ccc1OCc1ccc(Cl)nc1`, with 0.4 µM.

For `COc1cc(CNCCNc2ccnc3cc(Cl)ccc23)ccc1OCc1ccc(Cl)nc1`, the EC50 was 2.7 µM.

As to `COc1ccc(COc2ccc(CNCc3ccncc3)cc2OC)cc1`, the EC50 was found to be 5 µM.

In the case of `COc1cc(CNCc2ccncc2)ccc1OCc1ccc(C)cc1`, the EC50 was determined as 5 µM. In the case of `COc1cc(CNCc2ccncc2)ccc1OCc1ccc(F)cc1`, the EC50 was determined as 6.4 µM. Still for that read-out and setting: then `COc1cc(CNCc2cccs2)ccc1OCc1ccc(Cl)nc1`, with 96 µM; and `COc1cc(CNCCc2ccc(F)cc2)ccc1OCc1ccc(Cl)nc1`, with 16 µM; and `COc1cc(CNCc2ccccn2)ccc1OCc1cccc(Cl)c1`, with 18 µM. Still for that read-out and setting: then `COc1ccc(CCNCc2ccc(OCC(=O)N3CCOCC3)c(OC)c2)cc1OC`, with 85 µM. The same measure, in the same setting: the result for `COc1cc(CNCCCN(C)C)ccc1OCc1ccc(Cl)nc1` reads 5 µM. As to `COc1cc(CNCCc2ccc(S(N)(=O)=O)cc2)ccc1OCc1ccc(Cl)nc1`, the EC50 stood at 12 µM.

For the molecule `COc1cc(CNCc2ccccn2)ccc1OCc1c(Cl)cccc1Cl`, the EC50 was found to be 6.1 µM. Same read-out and setting: then `CCOc1cc(CNCc2ccncc2)ccc1OCc1ccc(Cl)cc1`, with 2.5 µM; and `Clc1ccc(COc2ccc(CNCc3ccncc3)cc2)cc1`, with 4 µM.

Take `COc1cc(CNc2nc[nH]n2)ccc1OCc1ccc(Cl)nc1`: the EC50 stood at 69 µM.

On to `COc1cc(CNCc2ccncc2)ccc1OCc1cccc(F)c1`, for which the EC50 is 4.8 µM. Same read-out and setting: then `COc1cc(CNCc2ccccc2)ccc1OCc1ccc(Cl)nc1`, with 90 µM.

With `COc1cc(CNCCc2c[nH]c3ccccc23)ccc1OCc1ccc(Cl)nc1`, the EC50 turned out to be 8 µM. With `COc1cc(CNCc2ccncc2)ccc1OCc1ccc(Cl)cc1`, the EC50 stood at 0.89 µM.

Take `COc1cc(CNCCc2ccccc2F)ccc1OCc1ccc(Cl)nc1`: the EC50 was 18 µM.

Turning to `COc1cc(CNCC(=O)c2ccccc2)ccc1OCc1ccc(Cl)nc1`, the EC50 was determined as 60 µM. Still for that read-out and setting: the result for `COc1cc(CNCc2ccccn2)ccc1OCc1ccccc1Cl` reads 22 µM. Still for that read-out and setting: then `COc1cc(CNCc2ccc3c(c2)OCO3)ccc1OCc1ccc(Cl)nc1`, with 71 µM; and `COc1cc(CNCc2ccncc2)ccc1OCc1ccc([N+](=O)[O-])cc1`, with 0.44 µM; and `COc1cc(CNCc2ccncc2)ccc1OCc1ccccc1F`, with 5.1 µM.

Consider `COc1cc(OCc2ccc(Cl)nc2)ccc1CNCc1ccncc1`, for which the EC50 was 3.3 µM. The same measure, in the same setting: the result for `COc1cc(CNCc2ccncc2)ccc1OCc1ccc(Cl)cc1Cl` reads 3.9 µM; that for `COc1cc(CNCCNC(=O)c2cnon2)ccc1OCc1ccc(Cl)nc1`, 24 µM. With `COc1cc(OCc2ccc(Cl)cc2)ccc1CNCc1ccncc1`, the EC50 was 0.44 µM. `COc1ccc(CCNCc2ccc(OCC(=O)N3CCCCC3)c(OC)c2)cc1OC`: the EC50 turned out to be 87 µM. Same read-out and setting: the result for `COc1cc(CNCCc2ccncc2)ccc1OCc1ccc(Cl)nc1` reads 55 µM. Turning to `COCCNCc1ccc(OCc2ccc(Cl)nc2)c(OC)c1`, the EC50 turned out to be 97 µM. Still for that read-out and setting: the result for `COc1cc(CNCc2ccncc2)ccc1OCc1ccc(Cl)c(Cl)c1` reads 4 µM. On the same count and under the same terms, then `COc1cc(CNCc2ccccn2)ccc1OCc1ccc(Cl)c(Cl)c1`, with 13 µM; and `COc1cc(CNCc2cccnc2)ccc1OCc1ccc(Cl)nc1`, with 5 µM.

For `COc1cc(CNCCc2ccccc2)ccc1OCc1ccc(Cl)nc1`, the EC50 stood at 61 µM. On the same count and under the same terms, then `COc1cc(CNCCCN2CCOCC2)ccc1OCc1ccc(Cl)nc1`, with > 100 µM.

Still in this assay, the particulars now being: hela.
`COc1cc(CNC2CCCCC2)ccc1OCc1ccc(Cl)nc1`: the EC50 result is listed as “ND(Insoluble)”. Same read-out and setting: the result for `COc1ccc(CCNCc2ccc(OCc3ccc(Cl)nc3)c(OC)c2)cc1` reads “ND(Insoluble)”; that for `COc1cc(CNCc2ccc(C(=O)O)cc2)ccc1OCc1ccc(Cl)nc1`, “ND(Insoluble)”.

Another assay has as its system HeLa. Put plainly: Induction of apoptosis in human HeLa cells assessed as increase in PARP cleavage at 33 uM after 48 hrs by Western blot analysis. The assay is classed as functional, cell-based.
Settings: not given
In short, it runs like this: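 HeLa cells were harvested 48 h after compound incubation, with untreated medium controls. Western blotting against Parp detected both full-length protein and its apoptotic cleavage product.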
In general terms: A western blot detects proteins with antibodies after separation by electrophoresis.
Consider `COc1cc(CNCc2ccncc2)ccc1OCc1ccc(Cl)cc1`, for which the outcome was Active.

For the next assay, the system named is HeLa. Put plainly: Induction of apoptosis in human HeLa cells assessed as caspase-3/7 activation after 48 hrs […].
Settings: not given
The assay is classed as functional, cell-based. In short, it runs like this:
(§1)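 Caspase 3/7 activation in HeLa cells was read 48 h after treatment by luminescence and reported as relative RLU versus medium-only controls. n = 3, mean SD.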
For `COc1cc(CNCc2ccncc2)ccc1OCc1ccc(Cl)cc1`, the Activity entry was “Dose-dependent effect”.

Another assay concerns the target Serine/threonine-protein kinase PLK1 (Homo sapiens, UniProt P53350). Put plainly: Inhibition of Plk1 immunoprecipitated from human HeLa cells using casein substrate after 12 to 26 hrs by autoradiography. The assay is classed as cell-based.
Settings: not given
In short, it runs like this: (§2)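 HeLa cells were synchronized and incubated with compound. Plk1, Plk2 or Plk3 was then immunoprecipitated from the cells and assayed for kinase activity with casein as substrate. Activity was read by autoradiography.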
For `COc1cc(CNCc2ccncc2)ccc1OCc1ccc(Cl)cc1`, the IC50 (commonly the concentration that gives 50% inhibition) was 0.003 µM.

A further assay deals with Serine/threonine-protein kinase PLK2 (Homo sapiens, UniProt Q9NYY3). Put plainly: Inhibition of Plk2 immunoprecipitated from human HeLa cells using casein substrate after 12 to 26 hrs by autoradiography. The assay is classed as cell-based.
Sequence of Serine/threonine-protein kinase PLK2 (Q9NYY3 whole entry): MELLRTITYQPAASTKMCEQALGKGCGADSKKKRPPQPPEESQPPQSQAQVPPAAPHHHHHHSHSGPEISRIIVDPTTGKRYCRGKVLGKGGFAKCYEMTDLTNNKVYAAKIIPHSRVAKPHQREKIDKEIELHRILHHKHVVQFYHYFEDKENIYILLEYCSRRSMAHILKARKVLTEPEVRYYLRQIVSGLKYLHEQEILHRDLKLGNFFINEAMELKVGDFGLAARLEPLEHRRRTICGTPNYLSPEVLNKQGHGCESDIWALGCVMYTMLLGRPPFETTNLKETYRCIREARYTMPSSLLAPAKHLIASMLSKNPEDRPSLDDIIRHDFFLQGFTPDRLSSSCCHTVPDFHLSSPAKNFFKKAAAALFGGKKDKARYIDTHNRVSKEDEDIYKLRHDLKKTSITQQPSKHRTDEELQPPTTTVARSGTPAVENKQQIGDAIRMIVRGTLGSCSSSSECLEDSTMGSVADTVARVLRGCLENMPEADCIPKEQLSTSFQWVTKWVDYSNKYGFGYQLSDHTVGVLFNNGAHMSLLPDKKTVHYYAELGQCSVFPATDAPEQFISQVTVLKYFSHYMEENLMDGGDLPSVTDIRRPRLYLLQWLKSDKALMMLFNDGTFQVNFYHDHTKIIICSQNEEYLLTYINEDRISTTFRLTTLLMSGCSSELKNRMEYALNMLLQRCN
Settings: not given
In short, it runs like this:
as §2
On to `COc1cc(CNCc2ccncc2)ccc1OCc1ccc(Cl)cc1`, for which the IC50 is > 10 µM.

A further assay concerns the target Serine/threonine-protein kinase PLK3 (Homo sapiens, UniProt Q9H4B4). Put plainly: Inhibition of Plk3 immunoprecipitated from human HeLa cells using casein substrate after 12 to 26 hrs by autoradiography. The assay is classed as cell-based.
Settings: not given
In short, it runs like this:
as §2
Consider `COc1cc(CNCc2ccncc2)ccc1OCc1ccc(Cl)cc1`, for which the IC50 was > 10 µM.

The next assay concerns HeLa. Put plainly: Induction of apoptosis in human HeLa cells assessed as caspase-3/7 activation at 1 nM to 66 uM by […]. Format: functional, cell-based. The note with it: TDE = time-dependent effect. In short, it runs like this:
as §1
`COc1cc(CNCc2ccncc2)ccc1OCc1ccc(Cl)cc1`: the Activity entry is “tde”.
